According to ChEMBL document CHEMBL4138085, “Design, synthesis and antimicrobial evaluation of novel benzimidazole-incorporated sulfonamide analogues” (Eur J Med Chem, 2017):
Values after ≈ are worked out from the molar mass of the structure shown.

Tests used:
[1] = tested on: Staphylococcus aureus; assay: Antibacterial activity against Staphylococcus aureus ATCC 25923 after 24 hrs by NCCLS two fold broth microdilution method; format: functional; conditions: ATCC 25923, 24 h
Outline: (§1)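 Two-fold serial broth microdilution in 96-well plates following NCCLS. Compounds were dissolved in DMSO as stocks, then diluted in Mueller–Hinton broth to final concentrations of 0.5–512 µg/mL. Plates were inoculated and incubated at 37 °C for 24 h, with growth read visually and spectrophotometrically. MIC was taken as the lowest concentration giving complete growth inhibition. Run in triplicate, with a DMSO-plus-inoculum solvent control.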

[2] = tested on: Staphylococcus aureus; assay: Antibacterial activity against methicillin-resistant Staphylococcus aureus N315 after 24 hrs by NCCLS two fold broth microdilution method; format: functional; conditions: N315, 24 h
Outline: (§2)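 Two-fold serial broth microdilution per NCCLS. Chloromycin and norfloxacin as reference drugs; DMSO with inoculum, no drug, as solvent control. Incubation 37 °C for 24 h. Growth read visually and spectrophotometrically. MIC is the lowest concentration completely inhibiting growth; triplicate.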

[3] = tested on: Bacillus subtilis; assay: Antibacterial activity against Bacillus subtilis ATCC 21216 after 24 hrs by NCCLS two fold broth microdilution method; format: functional; conditions: ATCC 21216, 24 h; outline: as §1
[4] = tested on: Micrococcus luteus; assay: Antibacterial activity against Micrococcus luteus ATCC 4698 after 24 hrs by NCCLS two fold broth microdilution method; format: functional; conditions: NCTC 2665, 24 h; outline: as §1
[5] = tested on: Bacillus; assay: Antibacterial activity against Bacillus proteus ATCC 13315 after 24 hrs by NCCLS two fold broth microdilution method; format: functional; conditions: ATCC 13315, 24 h; outline: as §1
[6] = tested on: Escherichia coli; assay: Antibacterial activity against Escherichia coli ATCC 8099 after 24 hrs by NCCLS two fold broth microdilution method; format: functional; conditions: ATCC 8099, 24 h
Outline: as §1, with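 “NCCLS.” for “NCCLS. Compounds were dissolved in DMSO as stocks, then diluted in Mueller–Hinton broth to final concentrations of 0.5–512 µg/mL.”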

[7] = tested on: Pseudomonas aeruginosa; assay: Antibacterial activity against Pseudomonas aeruginosa ATCC 27853 after 24 hrs by NCCLS two fold broth microdilution method; format: functional; conditions: ATCC 27853, 24 h
Outline: as §1, with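 “NCCLS.” for “NCCLS. Compounds were dissolved in DMSO as stocks, then diluted in Mueller–Hinton broth to final concentrations of 0.5–512 µg/mL.”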

[8] = tested on: Salmonella typhi; assay: Antibacterial activity against Bacillus typhi after 24 hrs by NCCLS two fold broth microdilution method; format: functional, Salmonella enterica subsp. enterica serovar Typhi; conditions: Salmonella enterica
Outline: as §2, with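 “NCCLS. DMSO stocks diluted in Mueller–Hinton broth to 512, 256, 128, 64, 32, 16, 8, 4, 2, 1, 0.5 µg/mL.” for “NCCLS.”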

[9] = tested on: Candida albicans; assay: Antifungal activity against Candida albicans ATCC 76615 after 24 hrs by NCCLS two fold broth microdilution method; format: functional; conditions: ATCC 76615, 24 h
Outline: (§3)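 Two-fold serial microdilution following NCCLS. A spore suspension in sterile distilled water was prepared from one-day-old cultures grown on Sabouraud agar and adjusted to a final 1–5 × 10^3 spores/mL. DMSO stocks were diluted in RPMI 1640 to eleven concentrations (0.5–512 µg/mL), inoculated and held at 35 °C for 24 h. Growth was read visually and spectrophotometrically, MIC was the lowest concentration with complete inhibition, and runs were in triplicate.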

[10] = tested on: Pichia norvegensis; assay: Antifungal activity against Candida mycoderma after 24 hrs by NCCLS two fold broth microdilution method; format: functional
[11] = tested on: Cyberlindnera jadinii; assay: Antifungal activity against Candida utilis after 24 hrs by NCCLS two fold broth microdilution method; format: functional; conditions: Williopsis jadinii; outline: as §3
[12] = tested on: Saccharomyces cerevisiae; assay: Antifungal activity against Saccharomyces cerevisiae after 24 hrs by NCCLS two fold broth microdilution method; format: functional; outline: as §3
[13] = tested on: Aspergillus flavus; assay: Antifungal activity against Aspergillus flavus after 24 hrs by NCCLS two fold broth microdilution method; format: functional; outline: as §3

Structure (SMILES) | MIC [1] [µg/mL] | MIC [2] [µg/mL] | MIC [3] [µg/mL] | MIC [4] [µg/mL] | MIC [5] [µg/mL] | MIC [6] [µg/mL] | MIC [7] [µg/mL] | MIC [8] [µg/mL] | MIC [9] [µg/mL] | MIC [10] [µg/mL] | MIC [11] [µg/mL] | MIC [12] [µg/mL] | MIC [13] [µg/mL]
CCCCCCCCCCn1c(CS(=O)(=O)c2ccc(NC(C)=O)cc2)nc2ccccc21 | 512 (≈ 1090 µM) | 512 (≈ 1090 µM) | 512 (≈ 1090 µM) | 512 (≈ 1090 µM) | 512 (≈ 1090 µM) | 512 (≈ 1090 µM) | 512 (≈ 1090 µM) | 512 (≈ 1090 µM) | 512 (≈ 1090 µM) | 512 (≈ 1090 µM) | 16 (≈ 34.1 µM) | 512 (≈ 1090 µM) | 512 (≈ 1090 µM)
CCCCCCCCCCCCCCCCCCn1c(CS(=O)(=O)c2ccc(NC(C)=O)cc2)nc2ccccc21 | 128 (≈ 220 µM) | 512 (≈ 880 µM) | 512 (≈ 880 µM) | 512 (≈ 880 µM) | 512 (≈ 880 µM) | 512 (≈ 880 µM) | 512 (≈ 880 µM) | 512 (≈ 880 µM) | 512 (≈ 880 µM) | 512 (≈ 880 µM) | 512 (≈ 880 µM) | 512 (≈ 880 µM) | 512 (≈ 880 µM)
CCCCCCCCCCCCn1c(CS(=O)(=O)c2ccc(NC(C)=O)cc2)nc2ccccc21 | 512 (≈ 1030 µM) | 512 (≈ 1030 µM) | 512 (≈ 1030 µM) | 512 (≈ 1030 µM) | 512 (≈ 1030 µM) | 256 (≈ 514 µM) | 512 (≈ 1030 µM) | 512 (≈ 1030 µM) | 512 (≈ 1030 µM) | 512 (≈ 1030 µM) | 512 (≈ 1030 µM) | 512 (≈ 1030 µM) | 512 (≈ 1030 µM)
CC(=O)Nc1ccc(S(=O)(=O)Cc2nc3ccccc3n2Cc2ccccc2Cl)cc1 | 32 (≈ 70.5 µM) | 32 (≈ 70.5 µM) | 32 (≈ 70.5 µM) | 64 (≈ 141 µM) | 512 (≈ 1130 µM) | 32 (≈ 70.5 µM) | 16 (≈ 35.2 µM) | 16 (≈ 35.2 µM) | 32 (≈ 70.5 µM) | 512 (≈ 1130 µM) | 512 (≈ 1130 µM) | 512 (≈ 1130 µM) | 8 (≈ 17.6 µM)
CCCn1c(CS(=O)(=O)c2ccc(N)cc2)nc2ccccc21 | 256 (≈ 777 µM) | 128 (≈ 389 µM) | 32 (≈ 97.1 µM) | 256 (≈ 777 µM) | 256 (≈ 777 µM) | 64 (≈ 194 µM) | 256 (≈ 777 µM) | 32 (≈ 97.1 µM) | 64 (≈ 194 µM) | 4 (≈ 12.1 µM) | 64 (≈ 194 µM) | 32 (≈ 97.1 µM) | 8 (≈ 24.3 µM)
CCCCCCCCn1c(CS(=O)(=O)c2ccc(NC(C)=O)cc2)nc2ccccc21 | 64 (≈ 145 µM) | 512 (≈ 1160 µM) | 128 (≈ 290 µM) | 256 (≈ 580 µM) | 256 (≈ 580 µM) | 512 (≈ 1160 µM) | 256 (≈ 580 µM) | 512 (≈ 1160 µM) | 512 (≈ 1160 µM) | 512 (≈ 1160 µM) | 512 (≈ 1160 µM) | 8 (≈ 18.1 µM) | 512 (≈ 1160 µM)
CC(=O)Nc1ccc(S(=O)(=O)Cc2nc3ccccc3[nH]2)cc1 | 32 (≈ 97.2 µM) | 128 (≈ 389 µM) | 32 (≈ 97.2 µM) | 128 (≈ 389 µM) | 64 (≈ 194 µM) | 64 (≈ 194 µM) | 32 (≈ 97.2 µM) | 128 (≈ 389 µM) | 32 (≈ 97.2 µM) | 64 (≈ 194 µM) | 16 (≈ 48.6 µM) | 32 (≈ 97.2 µM) | 128 (≈ 389 µM)
CCn1cc(C(=O)O)c(=O)c2cc(F)c(N3CCNCC3)cc21 [NORFLOXACIN] | 8 (≈ 25.1 µM) | 1 (≈ 3.13 µM) | 2 (≈ 6.26 µM) | 1 (≈ 3.13 µM) | 4 (≈ 12.5 µM) | 1 (≈ 3.13 µM) | 1 (≈ 3.13 µM) | 1 (≈ 3.13 µM) |  |  |  |  | 
Nc1ccc(S(=O)(=O)Cc2nc3ccccc3n2Cc2cccc(Cl)c2)cc1 | 32 (≈ 77.7 µM) | 512 (≈ 1240 µM) | 512 (≈ 1240 µM) | 256 (≈ 621 µM) | 256 (≈ 621 µM) | 32 (≈ 77.7 µM) | 256 (≈ 621 µM) | 512 (≈ 1240 µM) | 512 (≈ 1240 µM) | 512 (≈ 1240 µM) | 512 (≈ 1240 µM) | 256 (≈ 621 µM) | 16 (≈ 38.8 µM)
CCCCCCCCn1c(CS(=O)(=O)c2ccc(N)cc2)nc2ccccc21 | 512 (≈ 1280 µM) | 512 (≈ 1280 µM) | 512 (≈ 1280 µM) | 512 (≈ 1280 µM) | 512 (≈ 1280 µM) | 512 (≈ 1280 µM) | 512 (≈ 1280 µM) | 512 (≈ 1280 µM) | 64 (≈ 160 µM) | 256 (≈ 641 µM) | 512 (≈ 1280 µM) | 512 (≈ 1280 µM) | 512 (≈ 1280 µM)
O=C(N[C@H](CO)[C@H](O)c1ccc([N+](=O)[O-])cc1)C(Cl)Cl [CHLORAMPHENICOL] | 8 (≈ 24.8 µM) |  | 32 (≈ 99 µM) | 8 (≈ 24.8 µM) | 32 (≈ 99 µM) |  |  | 32 (≈ 99 µM) |  |  |  |  | 
